Experimental data taken from ChEMBL document CHEMBL1135993, “4,5-diphenyltriazol-3-ones: openers of large-conductance Ca(2+)-activated potassium (maxi-K) channels” (J Med Chem, 2002).

What follows are compounds tested against Calcium-activated potassium channel subunit alpha-1 (Mus musculus) (UniProt Q08460) (assay: Percent opening of mouse maxi-K channel expressed in xenopus oocyte at a concentration of 20 umolar under voltage clamp.). Conditions: Xenopus laevis oocytes.
Type: functional
Summary of the method: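 Xenopus laevis oocytes injected with mSlo cRNA 2–6 days before recording, kept at 17 °C in ND96 (mM: NaCl 90, KCl 1.0, CaCl2 1.0, MgCl2 1.0, HEPES 5.0, pH 7.5) with 5% horse serum and penicillin/streptomycin. Two-electrode voltage clamp, steps 500–750 ms, +20 mV increments from −60 mV holding to +140 mV. Compound gravity-perfused at 20 μM. Iberiotoxin-sensitive outward current expressed as percent of control; mean of ≥5 oocytes.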

Sequence of Calcium-activated potassium channel subunit alpha-1 (Mus musculus) (Q08460 whole entry): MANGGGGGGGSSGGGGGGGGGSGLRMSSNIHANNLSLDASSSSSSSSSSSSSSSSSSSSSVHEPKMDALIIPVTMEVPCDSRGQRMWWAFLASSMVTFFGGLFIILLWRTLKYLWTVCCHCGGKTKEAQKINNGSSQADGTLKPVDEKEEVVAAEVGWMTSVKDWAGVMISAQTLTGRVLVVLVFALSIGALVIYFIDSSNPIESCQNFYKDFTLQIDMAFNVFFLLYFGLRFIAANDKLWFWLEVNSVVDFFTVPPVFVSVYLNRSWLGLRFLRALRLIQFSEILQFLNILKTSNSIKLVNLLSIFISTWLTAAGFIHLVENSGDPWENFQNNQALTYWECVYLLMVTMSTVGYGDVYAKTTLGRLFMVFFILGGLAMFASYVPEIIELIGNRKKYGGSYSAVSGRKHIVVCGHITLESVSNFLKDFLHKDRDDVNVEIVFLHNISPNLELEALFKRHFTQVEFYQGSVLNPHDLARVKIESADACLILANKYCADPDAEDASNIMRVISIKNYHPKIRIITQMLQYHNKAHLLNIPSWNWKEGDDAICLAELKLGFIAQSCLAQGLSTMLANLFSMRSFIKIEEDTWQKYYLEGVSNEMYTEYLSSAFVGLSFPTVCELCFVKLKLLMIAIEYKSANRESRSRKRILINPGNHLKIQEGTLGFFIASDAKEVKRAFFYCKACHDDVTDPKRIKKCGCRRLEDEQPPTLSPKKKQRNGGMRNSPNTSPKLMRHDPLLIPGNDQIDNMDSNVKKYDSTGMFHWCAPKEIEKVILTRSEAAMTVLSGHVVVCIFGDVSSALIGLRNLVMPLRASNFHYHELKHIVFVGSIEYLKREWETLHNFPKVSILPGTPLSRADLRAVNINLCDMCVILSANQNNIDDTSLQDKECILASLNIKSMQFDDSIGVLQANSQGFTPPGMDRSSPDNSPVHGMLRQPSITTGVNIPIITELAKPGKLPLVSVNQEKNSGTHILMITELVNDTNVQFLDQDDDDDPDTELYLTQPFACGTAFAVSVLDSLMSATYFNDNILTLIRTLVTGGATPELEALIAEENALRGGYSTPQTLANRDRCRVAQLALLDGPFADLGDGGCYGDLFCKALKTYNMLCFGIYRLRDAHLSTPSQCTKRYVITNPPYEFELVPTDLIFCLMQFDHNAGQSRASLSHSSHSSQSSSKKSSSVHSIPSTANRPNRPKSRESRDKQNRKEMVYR

Activity [%] | SMILES
107 | Oc1ccc(Cl)cc1-n1c(O)nnc1-c1ccccc1C(F)(F)F
105 | Oc1ccc(Cl)cc1Cc1nccn1-c1ccc(C(F)(F)F)cc1
101 | Oc1ccc(Cl)c(-n2c(O)nnc2-c2ccc(C(F)(F)F)cc2)c1
159 | Oc1ccc(Cl)cc1-n1c(O)nnc1-c1cc(C(F)(F)F)cc(C(F)(F)F)c1
138 | Oc1ccc(Cl)cc1-n1c(O)nnc1-c1cccc(C(F)(F)F)c1
128 | Oc1ccc(Cl)cc1-c1nnc(O)n1Cc1ccc(C(F)(F)F)cc1
126 | Oc1ccc(Cl)cc1-n1cncc1-c1ccc(C(F)(F)F)cc1
121 | Oc1ccc(Cl)cc1-n1c(O)nnc1-c1ccc(C(F)(F)F)cc1
132 | O=c1[nH]c2cc(C(F)(F)F)ccc2n1-c1cc(Cl)ccc1O
102 | Oc1ccc(Cl)cc1-n1cnnc1-c1ccc(C(F)(F)F)cc1
116 | O=c1[nH]c2cc(C(F)(F)F)ccc2n1-c1cc(C(F)(F)F)ccc1O
84 | Oc1ccc(Cl)cc1Cc1nnc(O)n1-c1ccc(C(F)(F)F)cc1
92 | O=c1onc(-c2cc(C(F)(F)F)cc(C(F)(F)F)c2)n1-c1cc(Cl)ccc1O
128 | Oc1ccc(Cl)cc1-n1c(S)nnc1-c1ccc(C(F)(F)F)cc1
117 | Nc1nnc(-c2ccc(C(F)(F)F)cc2)n1-c1cc(Cl)ccc1O
125 | Oc1ccc(Cl)cc1-n1c(O)nnc1Cc1ccc(C(F)(F)F)cc1
118 | Oc1ccc(Cl)cc1-n1c(O)nnc1-c1ccc(F)cc1
101 | Oc1ccc(Cl)cc1-n1c(O)nnc1-c1ccccc1
93 | Cn1nc(-c2ccc(C(F)(F)F)cc2)n(-c2cc(Cl)ccc2O)c1=O
101 | O=c1onc(-c2ccc(C(F)(F)F)cc2)n1Cc1cc(Cl)ccc1O
123 | Oc1ccc(Cl)cc1-c1nnc(O)n1-c1ccc(C(F)(F)F)cc1
109 | Oc1ccc(Cl)cc1Cn1c(O)nnc1-c1ccc(C(F)(F)F)cc1
99 | Oc1ccc(-n2c(O)nnc2-c2ccc(C(F)(F)F)cc2)cc1Cl
